Data on ten compounds can be found in ChEMBL document CHEMBL4823332, “Discovery and Development of Cyclic Peptide Inhibitors of CIB1” (ACS Med Chem Lett, 2021).

Data set [1] in a line: Stability in human MDA-MB-468 cell lysates assessed as compound remaining at 150 uM after 24 hrs by LCMS method. As to conditions: read-out: Stabilty. The data set is classed as ADME, subcellular. In outline: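 Peptides were incubated in MDA-MB-468 cell lysates at 37 °C.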
The next data set has as its system MDA-MB-468. The data set can be described thus: Cytotoxicity against human MDA-MB-468 cells assessed as cell death at 30 uM incubated for 24 hrs by trypan blue assay. The data set is classed as functional.
Data set [2] concerns the target T1, Calcium and integrin-binding protein 1 (Homo sapiens, UniProt Q99828).
T1 sequence (Q99828 whole entry): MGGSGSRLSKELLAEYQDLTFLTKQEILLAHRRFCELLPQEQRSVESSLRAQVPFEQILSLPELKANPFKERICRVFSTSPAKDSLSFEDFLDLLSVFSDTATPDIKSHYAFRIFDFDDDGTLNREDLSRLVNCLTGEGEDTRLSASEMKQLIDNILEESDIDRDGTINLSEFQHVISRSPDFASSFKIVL
The data set can be described thus: Displacement of Alexa Fluor 647 labelled UNC10245092 peptide from CIB1 (unknown origin) preincubated for 20 mins followed by Alexa-CIB1 phage peptide addition and measured after 20 to 30 mins by TR-FRET assay.

A short description of data set [3]: Cytotoxicity against human MDA-MB-231 cells assessed as cell death at 30 uM incubated for 24 hrs by trypan blue assay. The data set is classed as cell-based. The conditions noted are these: mda-mb-231, 24 h.
Data set [4] concerns the target T2, Calcium and integrin-binding protein 1 (Homo sapiens) (UniProt Q99828).
T2 sequence (whole entry): T1 sequence (Q99828 whole entry)
The data set can be described thus: Inhibition of CIB1 in human MDA-MB-468 cells assessed as reduction in ERK activity after 6 to 24 hrs by Western blotting analysis. The data set is classed as cell-based. The conditions noted are these: time 6-24 hrs. In outline: (§1)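 Cells were treated with peptide for 6 h and for 24 h alongside a DMSO vehicle control. Lysates were then immunoblotted for phospho-AKT, phospho-ERK and CIB1, and the levels were compared with the DMSO-treated cells.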

Data set [5] addresses T1, Calcium and integrin-binding protein 1. The data set can be described thus: Binding affinity to full length CIB1 (unknown origin) at 300 uM by isothermal titration calorimetry.
The target of data set [6] is T2, Calcium and integrin-binding protein 1 (Homo sapiens). The data set can be described thus: Inhibition of CIB1 in human MDA-MB-231 cells assessed as reduction in AKT activity after 6 to 24 hrs by Western blotting analysis. The conditions noted are these: time 6-24 hrs. The class given is cell-based. Summed up:
as §1

The target is the same in data set [7]. The experiment in a line: Inhibition of CIB1 in human MDA-MB-231 cells assessed as reduction in ERK activity after 6 to 24 hrs by Western blotting analysis. The data set is classed as cell-based. The conditions noted are these: time 6-24 hrs. In outline:
as §1

Data set [8] has the same target. The experiment in a line: Inhibition of CIB1 in human MDA-MB-468 cells assessed as reduction in CIB1 level after 6 hrs by Western blotting analysis. The data set is classed as cell-based. Summed up:
as §1

Data set [9] has the same target. The experiment in a line: Inhibition of CIB1 in human MDA-MB-231 cells assessed as reduction in CIB1 level after 6 hrs by Western blotting analysis. The class given is cell-based. Summed up: as §1
The target is the same in data set [10]. The data set can be described thus: Inhibition of CIB1 in human MDA-MB-468 cells assessed as reduction in AKT activity after 6 to 24 hrs by Western blotting analysis. As to conditions: time 6-24 hrs. The class given is cell-based. Summed up:
as §1

The target is the same in data set [11]. The data set can be described thus: Inhibition of CIB1 in human MDA-MB-468 cells assessed as reduction in pERK level after 6 to 24 hrs by Western blotting analysis. The class given is cell-based. As to conditions: time 6-24 hrs. In outline: as §1
Data set [12] has the same target. The experiment in a line: Inhibition of CIB1 in human MDA-MB-468 cells assessed as reduction in pAKT level after 6 to 24 hrs by Western blotting analysis. The data set is classed as cell-based. The conditions noted are these: time 6-24 hrs. Summed up:
as §1

Data set [13] shares this target. The experiment in a line: Inhibition of CIB1 in human MDA-MB-231 cells assessed as reduction in pERK level after 6 to 24 hrs by Western blotting analysis. The data set is classed as cell-based. The conditions noted are these: time 6-24 hrs. In outline:
as §1

Data set [14] has the same target. The experiment in a line: Inhibition of CIB1 in human MDA-MB-231 cells assessed as reduction in pAKT level after 6 to 24 hrs by Western blotting analysis. The data set is classed as cell-based. The conditions noted are these: time 6-24 hrs. Summed up:
as §1

Activity calls are given as the source filed them. The calls are words filed in the database; no cut-off is given here. Starred links: 1 amine or outer side, 2 acyl side, 3 side chain; linkers in the order of their positions; H or OH if unused. Positions of bridges follow the written chain, without caps; N, C: chain ends. Non-standard residues stand in square brackets, D forms with d. Residues, ends and D or L forms follow the SMILES beside them. ξ: configuration not given here. *: point of attachment. NMeW = CN[C@@H](Cc1c[nH]c2ccccc12)C(=O)O; NH(CH2CH2O)2(CH2)6Cl = ClCCCCCCOCCOCCN*; Ala(2-furyl) = N[C@@H](Cc1ccco1)C(=O)O; NMeY = CN[C@@H](Cc1ccc(O)cc1)C(=O)O; Suc = O=C(CCC(=O)[*:2])[*:1]; hLeu = CC(C)CC[C@H](N)C(=O)O; ξhLeu = CC(C)CCC(N)C(=O)O; NMeA = CN[C@@H](C)C(=O)O; Nle = CCCC[C@H](N)C(=O)O A value given as a limit tells only on which side of the number the result lay.

For the compound `CC[C@H](C)[C@@H]1NC(=O)[C@H](CC(C)C)NC(=O)[C@H](Cc2c[nH]c3ccccc23)NC(=O)[C@H](Cc2ccc(O)cc2)NC(=O)[C@@H]2CCCN2C(=O)[C@H](CCC(N)=O)NC(=O)[C@H](C)NC(=O)[C@H](Cc2ccc(O)cc2)NC(=O)CSC[C@@H](C(N)=O)NC(=O)[C@H](Cc2c[nH]c3ccccc23)NC(=O)[C@H](CC(N)=O)NC1=O` ({CH2CO}-YAQPYWLINWC-NH2; thioether N-11), the remaining at 24 h, 150 µM in data set [1] amounted to 21.9%. Also, the Activity with MDA-MB-468 turned out to be 2.7%; in data set [3] it was 1.5%. The IC50 in data set [2] turned out to be 9 nM.

As for `CC[C@H](C)[C@@H]1NC(=O)[C@H](CC(C)C)NC(=O)[C@H](Cc2c[nH]c3ccccc23)NC(=O)[C@H](Cc2ccc(O)cc2)NC(=O)[C@@H]2CCCN2C(=O)[C@H](CCC(N)=O)NC(=O)[C@H](CCCCN)NC(=O)[C@H](Cc2ccc(O)cc2)NC(=O)CSC[C@@H](C(N)=O)NC(=O)[C@H](Cc2c[nH]c3ccccc23)NC(=O)[C@H](CC(N)=O)NC1=O` ({CH2CO}-YKQPYWLINWC-NH2; thioether N-11), in data set [1], the remaining at 24 h, 150 µM turned out to be 48.6%. The Activity with MDA-MB-468 was 2.7%; in data set [3], 2%. In addition, the IC50 in data set [2] was found to be 12 nM. For the same compound, the inhibition entry in [4], in data set [6], in data set [7], in data set [8], in data set [9] and in data set [10] was “inactive” each time. For the same compound, the Kd in [5] amounted to 6 nM.

For the compound `CC[C@H](C)[C@@H]1NC(=O)[C@H](CC(C)C)NC(=O)[C@H](Cc2c[nH]c3ccccc23)N(C)C(=O)[C@H](Cc2ccc(O)cc2)NC(=O)[C@@H]2CCCN2C(=O)C(CCC(C)C)NC(=O)[C@H](C)N(C)C(=O)[C@H](Cc2ccc(O)cc2)NC(=O)CSC[C@@H](C(N)=O)NC(=O)[C@H](Cc2c[nH]c3ccccc23)NC(=O)[C@H](CC(N)=O)NC1=O` (stereo partly specified) ({CH2CO}-Y[NMeA][ξhLeu]PY[NMeW]LINWC-NH2; thioether N-11), the IC50 in data set [2] is 190 nM.

Consider `CCCC[C@@H]1NC(=O)[C@H](Cc2ccc(O)cc2)NC(=O)CSC[C@@H](C(N)=O)NC(=O)[C@H](Cc2c[nH]c3ccccc23)NC(=O)[C@H](CC(C)C)NC(=O)[C@H]([C@@H](C)CC)NC(=O)[C@H](CC(C)C)NC(=O)[C@H](Cc2c[nH]c3ccccc23)NC(=O)[C@H](Cc2ccc(O)cc2)NC(=O)[C@@H]2CCCN2C(=O)[C@H](CCC(N)=O)NC1=O` ({CH2CO}-Y[Nle]QPYWLILWC-NH2; thioether N-11), for which the remaining at 24 h, 150 µM in data set [1] was 62.2%. In addition, the results for the Activity (in the data set with MDA-MB-468; in data set [3]) were 3.4% and 1.1%, respectively. Besides, in data set [2], the IC50 was 59 nM.

On to `CCCC[C@@H]1NC(=O)[C@H](Cc2ccc(O)cc2)NC(=O)CSC[C@@H](C(N)=O)NC(=O)[C@H](Cc2c[nH]c3ccccc23)NC(=O)[C@H](Cc2ccco2)NC(=O)[C@H]([C@@H](C)CC)NC(=O)[C@H](CC(C)C)NC(=O)[C@H](Cc2c[nH]c3ccccc23)NC(=O)[C@H](Cc2ccc(O)cc2)NC(=O)[C@@H]2CCCN2C(=O)[C@H](CCC(C)C)NC1=O` ({CH2CO}-Y[Nle][hLeu]PYWLI[Ala(2-furyl)]WC-NH2; thioether N-11), for which the IC50 in data set [2] was found to be 1500 nM.

Consider `CC[C@H](C)[C@@H]1NC(=O)[C@H](CC(C)C)NC(=O)[C@H](Cc2c[nH]c3ccccc23)NC(=O)[C@H](Cc2ccc(O)cc2)N(C)C(=O)[C@@H]2CCCN2C(=O)[C@H](CCC(C)C)NC(=O)[C@H](C)NC(=O)[C@H](Cc2ccc(O)cc2)N(C)C(=O)CSC[C@@H](C(N)=O)NC(=O)[C@H](Cc2c[nH]c3ccccc23)NC(=O)[C@H](CC(N)=O)NC1=O` ({CH2CO}-[NMeY]A[hLeu]P[NMeY]WLINWC-NH2; thioether N-11), for which, in data set [2], the IC50 was 1800 nM.

As to `CSCC[C@H](NC(=O)[C@H](C)NC(=O)CNC(=O)[C@H](Cc1ccc(O)cc1)NC(=O)[C@H](Cc1c[nH]c2ccccc12)NC(=O)[C@H](Cc1ccccc1)NC(=O)[C@H](CO)NC(=O)CNC(=O)CNC(=O)[C@H](CC(=O)O)NC(=O)[C@H](CCC(=O)O)NC(=O)CCC(=O)NCCOCCOCCCCCCCl)C(=O)N[C@@H](CCCCN)C(=O)N[C@@H](C)C(=O)N[C@@H](CC(C)C)C(=O)N[C@@H](Cc1ccc(O)cc1)C(=O)NCC(N)=O` ({NH(CH2CH2O)2(CH2)6Cl-Suc}-EDGGSFWYGAMKALYG-NH2), the Activity with MDA-MB-468 was 1.7%; in data set [3], 9.5%. In addition, in data set [2], the IC50 stood at 46 nM. For the same compound, the Kd in data set [5] worked out at 29.4 nM.

Turning to `CSCC[C@H](NC(=O)[C@H](C)NC(=O)CNC(=O)[C@H](Cc1ccc(O)cc1)NC(=O)[C@H](C)NC(=O)[C@H](Cc1ccccc1)NC(=O)[C@H](CO)NC(=O)CNC(=O)CNC(=O)[C@H](CC(=O)O)NC(=O)[C@H](CCC(=O)O)NC(=O)[C@H](CCC(N)=O)NC(=O)[C@@H]1CCCN1C(=O)[C@H](CCCNC(=N)N)NC(=O)[C@H](CCCNC(=N)N)NC(=O)[C@H](CCCNC(=N)N)NC(=O)[C@H](CCC(N)=O)NC(=O)[C@H](CCCNC(=N)N)NC(=O)[C@H](CCCNC(=N)N)NC(=O)[C@H](CCCCN)NC(=O)[C@H](CCCCN)NC(=O)[C@H](CCCNC(=N)N)NC(=O)CNC(=O)CCC(=O)NCCOCCOCCCCCCCl)C(=O)N[C@@H](CCCCN)C(=O)N[C@@H](C)C(=O)N[C@@H](CC(C)C)C(=O)N[C@@H](C)C(=O)NCC(N)=O` ({NH(CH2CH2O)2(CH2)6Cl-Suc}-GRKKRRQRRRPQEDGGSFAYGAMKALAG-NH2), the remaining at 24 h, 150 µM in data set [1] came to 0%. Also, the figures for the Activity (in the data set on MDA-MB-468; in [3]) were 1.1% and 1.9%, respectively. The IC50 in [2] was more than 10000 nM.

Turning to `CSCC[C@H](NC(=O)[C@H](C)NC(=O)CNC(=O)[C@H](Cc1ccc(O)cc1)NC(=O)[C@H](Cc1c[nH]c2ccccc12)NC(=O)[C@H](Cc1ccccc1)NC(=O)[C@H](CO)NC(=O)CNC(=O)CNC(=O)[C@H](CC(=O)O)NC(=O)[C@H](CCC(=O)O)NC(=O)[C@H](CCC(N)=O)NC(=O)[C@@H]1CCCN1C(=O)[C@H](CCCNC(=N)N)NC(=O)[C@H](CCCNC(=N)N)NC(=O)[C@H](CCCNC(=N)N)NC(=O)[C@H](CCC(N)=O)NC(=O)[C@H](CCCNC(=N)N)NC(=O)[C@H](CCCNC(=N)N)NC(=O)[C@H](CCCCN)NC(=O)[C@H](CCCCN)NC(=O)[C@H](CCCNC(=N)N)NC(=O)CNC(=O)CCC(=O)NCCOCCOCCCCCCCl)C(=O)N[C@@H](CCCCN)C(=O)N[C@@H](C)C(=O)N[C@@H](CC(C)C)C(=O)N[C@@H](Cc1ccc(O)cc1)C(=O)NCC(N)=O` ({NH(CH2CH2O)2(CH2)6Cl-Suc}-GRKKRRQRRRPQEDGGSFWYGAMKALYG-NH2), the remaining at 24 h, 150 µM in data set [1] came to 0%. In addition, the inhibition result in data set [11], in data set [12], in [13], in [14], in [8] and in data set [9] was “Active” throughout. In addition, the Activity with MDA-MB-468 is 57.1%; in data set [3], 9.6%. Besides, the IC50 in [2] was 150 nM.

As for Ac-YKQPYWLINWA-NH2, in data set [2], the IC50 is more than 10000 nM.
